Assay [1] deals with T1, Human immunodeficiency virus type 1 protease (Human immunodeficiency virus 1, UniProt Q72874). The assay is described as follows: Inhibitory activity against recombinant HIV-1 Protease.
Assay [2] relates to MT4. The assay is described as follows: In vitro inhibitory activity against HIV-1 in MT-4 cells. In kind it is functional, cell-based. Conditions: Homo sapiens. The method, boiled down:
(§1)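 MT4 cells (1 × 10⁴) were infected with 10 TCID₅₀ HIV-1 3B for 2 h, washed, and grown at 37 °C in inhibitor-containing medium. Viral cytopathic effect and compound toxicity were both scored on day 5 by MTT uptake. IC₅₀ and TC₅₀ came from this read-out.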

The target in assay [3] is T1, Human immunodeficiency virus type 1 protease. Briefly: Inhibitory activity against recombinant HIV-1 protease.
In assay [4] the test system is H9. Briefly: In vitro inhibitory cytopathic effect against HIV-1 in H9 cells. The assay is classed as functional. The following applies: Homo sapiens, H9, read-out: TC50.
In assay [5] the test system is H9. Briefly: In vitro inhibitory activity against HIV-1 in H9 cells. In kind it is functional, cell-based. The following applies: Homo sapiens. In a few lines:
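H9 cells (2 × 10⁴) were infected with 100 TCID₅₀ HIV-1 3B for 2 h, washed, then cultured at 37 °C with inhibitor. Viral replication was read as p24 antigen by ELISA on days 7 and 10, and IC₅₀ was taken from the dose-response. Viability of uninfected cultures was checked by trypan blue exclusion.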

The test system of assay [6] is MT4. Briefly: In vitro inhibitory cytopathic effect against HIV-1 in MT-4 cells. In kind it is functional. Conditions: Homo sapiens, MT4, read-out: TC50. In a few lines:
as §1
Background: Damage to the host cells serves as the signal in cytopathic effect assays.

What is called IC50 is the concentration at which inhibition is half-maximal.

As to `CC(=O)N[C@H](C(=O)N[C@@H](Cc1ccccc1)C(O)[C@H](Cc1ccccc1)NC(=O)[C@@H](NC(C)=O)C(C)C)C(C)C`, the IC50 in assay [1] is 12 nM.

`CC(C)(C)OC(=O)N[C@@H](Cc1ccccc1)[C@H](O)[C@H](O)[C@H](Cc1ccccc1)NC(=O)OC(C)(C)C`: the IC50 in assay [1] came out at 12 nM.

Take `CC(C)[C@H](NC(=O)OCc1ccccc1)C(=O)N[C@@H](Cc1ccccc1)[C@@H](O)[C@@H](O)[C@H](Cc1ccccc1)NC(=O)[C@H](NC(=O)OCc1ccccc1)C(C)C`: the half-inhibitory concentration (IC50) amounted to 16 nM in the assay on MT4 [2], 0.22 nM in assay [3] and 20 nM in the assay on H9 [5]. Besides, the CC50 was 60000 nM in the assay on H9 [4] and above 100000 nM in the assay with MT4 [6].

With `CC(C)[C@H](NC(=O)OCc1ccccc1)C(=O)N[C@@H](Cc1ccccc1)[C@H](O)[C@@H](O)[C@H](Cc1ccccc1)NC(=O)[C@H](NC(=O)OCc1ccccc1)C(C)C`, the results for the IC50 (with MT4 [2]; in assay [3]; in the assay on H9 [5]) were 150 nM, 0.38 nM and 60 nM, respectively. In addition, the CC50 with H9 [4] and in the assay on MT4 [6] was above 100000 nM in each case.

For `CC(C)[C@H](NC(=O)OCc1ccccc1)C(=O)N[C@@H](Cc1ccccc1)[C@@H](O)[C@H](Cc1ccccc1)NC(=O)[C@H](NC(=O)OCc1ccccc1)C(C)C`, the IC50 in assay [1] amounted to 3 nM.

With `CC(C)[C@H](NC(=O)OCc1ccccc1)C(=O)N[C@@H](Cc1ccccc1)[C@@H](O)[C@H](O)[C@H](Cc1ccccc1)NC(=O)[C@H](NC(=O)OCc1ccccc1)C(C)C`, the results for the IC50 (in the assay on MT4 [2]; in the assay with H9 [5]; in assay [1]) were 80 nM, 20 nM and 0.22 nM, respectively. The CC50 in the assay with H9 [4] is 10000 nM; in the assay with MT4 [6], above 100000 nM.

Take `CC(C)C[C@H](NC(=O)OCc1ccccc1)C(=O)N[C@@H](Cc1ccccc1)C(O)[C@H](Cc1ccccc1)NC(=O)[C@@H](CC(C)C)NC(=O)OCc1ccccc1` (some centres undefined): the IC50 in assay [1] was above 100 nM.

For `CC(=O)N[C@H](C(=O)N[C@H](C(=O)N[C@@H](Cc1ccccc1)C(O)[C@H](Cc1ccccc1)NC(=O)[C@H](NC(=O)[C@H](NC(C)=O)C(C)C)C(C)C)C(C)C)C(C)C` (some centres undefined), in assay [1], the IC50 was determined as 10 nM.

As for `CC[C@H](C)[C@H](NC(=O)OCc1ccccc1)C(=O)N[C@@H](Cc1ccccc1)C(O)[C@H](Cc1ccccc1)NC(=O)[C@H](NC(=O)OCc1ccccc1)[C@@H](C)CC` (some centres undefined), the IC50 in assay [1] amounted to 4.9 nM.

For `CC(C)(C)OC(=O)N[C@@H](Cc1ccccc1)[C@@H](O)[C@H](O)[C@H](Cc1ccccc1)NC(=O)OC(C)(C)C`, the IC50 in assay [1] worked out at 40 nM.

For the molecule `CC(C)(C)OC(=O)N[C@@H](Cc1ccccc1)[C@H](O)[C@@H](O)[C@H](Cc1ccccc1)NC(=O)OC(C)(C)C`, the IC50 in assay [1] came out at 280 nM.

Turning to `CC(=O)N[C@@H](Cc1ccccc1)C(O)[C@H](Cc1ccccc1)NC(C)=O`, the IC50 in assay [1] was above 10000 nM.

The values are drawn from ChEMBL document CHEMBL1125068, “Structure-based, C2 symmetric inhibitors of HIV protease” (J Med Chem, 1990).
